Measurements: PubChem BioAssay AID1746 (Sanford-Burnham Center for Chemical Genomics, 2009)

System: Primary human hepatocytes, TRAIL cytotoxicity, ATPlite, 24 h
Experiment: TRAIL plus compound toxicity in normal liver cells, confirmation, cytotoxicity control for TRAIL sensitizer project, cell-based, primary human hepatocytes, ATPlite luminescence, 24 h (AID 1746)
Conditions: for cytotoxicity with TRAIL: at 5 µM (top of the series); for cytotoxicity: stronger effect = higher value
Summary of the method: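 Material: primary human hepatocytes at 30–40% confluence / Also added: TRAIL, 1000 ng/mL final / Doses: compound at final amounts from 1.25 to 5 µM / Incubation: 4 h compound pretreatment, then 24 h TRAIL exposure, 37 °C / Technique: ATP-based luminescence with ATPlite reagent / Measure: percent cytotoxicity, sodium azide background signal subtracted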

[1] = compound alone without TRAIL, at 5 µM
[2] = measured here: TRAIL alone reference, dose or concentration not given here

| SMILES | cytotoxicity with TRAIL [%] | cytotoxicity [1] [%] | cytotoxicity [2] [%] |
| --- | --- | --- | --- |
| CSc1nc(-c2ccccc2)nc(C(Cl)Cl)n1 | 68 | 22 | 0 |
| CCSc1nc(-c2ccccc2)nc(C(Cl)Cl)n1 | 73 | 47 | 0 |
| CSc1nc(-c2ccc(C)cc2)nc(C(Cl)Cl)n1 | 67 | 9 | 0 |
